Results reported in ChEMBL document CHEMBL3407457, “Microwave-assisted synthesis of certain pyrrolylpyridines, some derived ring systems and their evaluation as anticancer and antioxidant agents” (Eur J Med Chem, 2015).

How the values were obtained:
MDA-MB-231 = assay: Growth inhibition of human MDA-MB-231 cells after 48 hrs by sulforhodamine B assay; type: functional; conditions: MDA-MB-231, 48 h
In short: (§1)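 NCI-60 five-dose screen: cells incubated 48 h with five concentrations (0.01-100 µM), read by sulforhodamine B protein assay. Log concentration-% growth inhibition curves gave GI50 (50% decrease in net growth), TGI (total growth inhibition) and LC50 (net 50% loss of initial cells). 5-FU positive control.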

SNB-75 = assay: Growth inhibition of human SNB75 cells after 48 hrs by sulforhodamine B assay; type: functional; conditions: SNB-75, 48 h; in short: as §1
IGROV-1 = assay: Growth inhibition of human IGROV1 cells after 48 hrs by sulforhodamine B assay; type: functional; conditions: IGROV-1, 48 h; in short: as §1
[1] = Growth inhibition of human EKVX cells after 48 hrs by sulforhodamine B assay; type: functional; in short: as §1
[2] = Growth inhibition of human RPMI8226 cells after 48 hrs by sulforhodamine B assay; type: functional; conditions: RPMI-8226, 48 h; in short: as §1
HL-60(TB) = assay: Growth inhibition of human HL-60(TB) cells after 48 hrs by sulforhodamine B assay; type: functional; conditions: HL-60, 48 h
In short: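 NCI-60 five-dose screen, HL-60(TB) being one of the leukemia subpanel lines. Cells exposed to five concentrations (0.01-100 µM) for 48 h. GI50 (concentration giving 50% decrease in net cell growth) read from log concentration-% growth inhibition curves; TGI and LC50 also derived. 5-fluorouracil as positive control.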

[3] = Growth inhibition of human SF539 cells after 48 hrs by sulforhodamine B assay; type: functional; conditions: SF-539, 48 h; in short: as §1
[4] = Growth inhibition of human OVCAR4 cells after 48 hrs by sulforhodamine B assay; type: functional; conditions: OVCAR-4, 48 h; in short: as §1
[5] = Growth inhibition of human UO31 cells after 48 hrs by sulforhodamine B assay; type: functional; conditions: UO-31, 48 h; in short: as §1
SN12C = assay: Growth inhibition of human SN12C cells after 48 hrs by sulforhodamine B assay; type: functional; in short: as §1
SF-268 = assay: Growth inhibition of human SF268 cells after 48 hrs by sulforhodamine B assay; type: functional; conditions: SF-268, 48 h; in short: as §1
[6] = Growth inhibition of human MOLT4 cells after 48 hrs by sulforhodamine B assay; type: functional; conditions: MOLT-4, 48 h; in short: as §1
[7] = Growth inhibition of human UACC62 cells after 48 hrs by sulforhodamine B assay; type: functional; conditions: UACC-62, 48 h; in short: as §1
NCI-H522 = assay: Growth inhibition of human NCI-H522 cells after 48 hrs by sulforhodamine B assay; type: functional; conditions: NCI-H522, 48 h; in short: as §1
NCI-H226 = assay: Growth inhibition of human NCI-H226 cells after 48 hrs by sulforhodamine B assay; type: functional; conditions: NCI-H226, 48 h; in short: as §1
A498 = assay: Growth inhibition of human A498 cells after 48 hrs by sulforhodamine B assay; type: functional; conditions: A498, 48 h; in short: as §1
[8] = Growth inhibition of human BT549 cells after 48 hrs by sulforhodamine B assay; type: functional; conditions: BT-549, 48 h; in short: as §1
MCF7 = assay: Growth inhibition of human MCF7 cells after 48 hrs by sulforhodamine B assay; type: functional; conditions: MCF7, 48 h; in short: as §1
SR = assay: Growth inhibition of human SR cells after 48 hrs by sulforhodamine B assay; type: functional; in short: as §1
DU-145 = assay: Growth inhibition of human DU145 cells after 48 hrs by sulforhodamine B assay; type: functional; conditions: DU-145, 48 h; in short: as §1
[9] = Growth inhibition of human HOP92 cells after 48 hrs by sulforhodamine B assay; type: functional; conditions: HOP-92, 48 h; in short: as §1
[10] = Growth inhibition of human HCT116 cells after 48 hrs by sulforhodamine B assay; type: functional; conditions: HCT-116, 48 h; in short: as §1
CCRF-CEM = assay: Growth inhibition of human CCRF-CEM cells after 48 hrs by sulforhodamine B assay; type: functional; in short: as §1
HOP-62 = assay: Growth inhibition of human HOP62 cells after 48 hrs by sulforhodamine B assay; type: functional; conditions: HOP-62, 48 h; in short: as §1
[11] = Antioxidant activity assessed as DPPH radical scavenging activity at 10^-3 M incubated for 30 mins by spectrophotometry; type: physicochemical; conditions: 0.5 h, 1000 µM
In short: (§2)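 Compound at 10^-3 or 10^-4 M mixed with methanolic DPPH (0.1 mL of 1 mM stock; 3 mL total volume), shaken, kept in the dark 30 min at room temperature. Absorbance read at 517 nm. Scavenging (%) = (A_control − A_sample)/A_control × 100, where the control is DPPH in methanol alone. BHT served as reference antioxidant. Triplicate, mean ± SD of three independent experiments.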

[12] = Antioxidant activity assessed as DPPH radical scavenging activity at 10^-4 M incubated for 30 mins by spectrophotometry; type: physicochemical; conditions: 0.5 h, 100 µM; in short: as §2
[13] = read-out: LC50 (the source's name)

Cn1cccc1-c1cc(-c2ccccc2)[nH]c(=O)c1C#N
GI50 (MDA-MB-231): 83.2 µM | GI50 (SNB-75): 47.4 µM | GI50 (IGROV-1): > 100 µM | GI50 [1]: 31.7 µM | GI50 [2]: > 100 µM | GI50 (HL-60(TB)): > 100 µM | GI50 [3]: > 100 µM | GI50 [4]: > 100 µM | GI50 [5]: > 100 µM | GI50 (SN12C): > 100 µM | GI50 (SF-268): > 100 µM | GI50 [6]: 29.1 µM | TGI [6]: 57.4 µM | GI50 [7]: 97.7 µM | GI50 (NCI-H522): > 100 µM | GI50 (NCI-H226): > 100 µM | GI50 (A498): 27.5 µM | GI50 [8]: 85.1 µM | GI50 (MCF7): > 100 µM | GI50 (SR): > 100 µM | GI50 (DU-145): > 100 µM | GI50 [9]: 0.11 µM | TGI [9]: 0.13 µM | GI50 [10]: > 100 µM | GI50 (CCRF-CEM): > 100 µM | GI50 (HOP-62): > 100 µM

Cc1cc(C(C)(C)C)c(O)c(C(C)(C)C)c1 [BUTYLATED HYDROXYTOLUENE]
inhibition (INH) [11]: 36% | inhibition (INH) [12]: 20%

CC1CCCc2c1[nH]c(=O)c(C#N)c2-c1cccn1C (stereo not drawn)
GI50 (MDA-MB-231): > 100 µM | GI50 (SNB-75): 39.8 µM | GI50 (IGROV-1): > 100 µM | GI50 [1]: > 100 µM | GI50 [2]: > 100 µM | GI50 (HL-60(TB)): > 100 µM | GI50 [3]: > 100 µM | GI50 [4]: 69.2 µM | GI50 [5]: > 100 µM | GI50 (SN12C): > 100 µM | GI50 (SF-268): > 100 µM | GI50 [6]: > 100 µM | GI50 [7]: > 100 µM | GI50 (NCI-H522): > 100 µM | GI50 (NCI-H226): > 100 µM | GI50 (A498): > 100 µM | GI50 [8]: > 100 µM | GI50 (MCF7): > 100 µM | GI50 (SR): > 100 µM | GI50 (DU-145): > 100 µM | GI50 [9]: > 100 µM | GI50 [10]: > 100 µM | GI50 (CCRF-CEM): > 100 µM | GI50 (HOP-62): > 100 µM

CC1CCCc2c1nc(N)c(C#N)c2-c1cccn1C (stereo not drawn)
GI50 (MDA-MB-231): 69.2 µM | inhibition (INH) [11]: 16% | GI50 (SNB-75): 22.4 µM | TGI (SNB-75): 85.1 µM | GI50 (IGROV-1): 70.8 µM | GI50 [1]: > 100 µM | GI50 [2]: 79.4 µM | GI50 (HL-60(TB)): 0.42 µM | GI50 [3]: > 100 µM | GI50 [4]: 77.6 µM | GI50 [5]: > 100 µM | GI50 (SN12C): 30.2 µM | GI50 (SF-268): > 100 µM | GI50 [6]: > 100 µM | GI50 [7]: 33.1 µM | GI50 (NCI-H522): 66.1 µM | inhibition (INH) [12]: 9% | GI50 (NCI-H226): 64.6 µM | GI50 (A498): 91.2 µM | GI50 [8]: 69.1 µM | GI50 (MCF7): > 100 µM | GI50 (SR): 3.39 µM | TGI (SR): 20.4 µM | CC50 (SR; [13]): 91.2 µM | GI50 (DU-145): > 100 µM | GI50 [9]: 47.9 µM | GI50 [10]: > 100 µM | GI50 (CCRF-CEM): > 100 µM | GI50 (HOP-62): > 100 µM

Cn1cccc1-c1cc(-c2cccs2)[nH]c(=O)c1C#N
GI50 (MDA-MB-231): > 100 µM | GI50 (SNB-75): 38.1 µM | GI50 (IGROV-1): 22.9 µM | GI50 [1]: 52.5 µM | GI50 [2]: > 100 µM | GI50 (HL-60(TB)): > 100 µM | GI50 [3]: > 100 µM | GI50 [4]: > 100 µM | GI50 [5]: 13.8 µM | TGI [5]: 27.5 µM | CC50 [5, 13]: 54.9 µM | GI50 (SN12C): > 100 µM | GI50 (SF-268): > 100 µM | GI50 [6]: > 100 µM | GI50 [7]: 72.4 µM | GI50 (NCI-H522): 25.7 µM | GI50 (NCI-H226): 69.2 µM | GI50 (A498): 17.8 µM | GI50 [8]: > 100 µM | GI50 (MCF7): > 100 µM | GI50 (SR): > 100 µM | GI50 (DU-145): > 100 µM | GI50 [9]: 10 µM | TGI [9]: 40.7 µM | GI50 [10]: > 100 µM | GI50 (CCRF-CEM): > 100 µM | GI50 (HOP-62): 83.2 µM
